From ChEMBL document CHEMBL1126178, “Structure-activity study of hCGRP8-37, a calcitonin gene-related peptide receptor antagonist” (J Med Chem, 1992)

Assays:
Rattus norvegicus [1] = species: Rattus norvegicus; assay: Dose inhibiting the twitch response induced by hCGRP-alpha in rat vas deferens relative to hCGRP(8-37).; format: functional; set-up: unit not given here
[2] = molecular target: Calcitonin gene-related peptide type 1 receptor (Rattus norvegicus, UniProt Q63118); assay: Binding affinity against [125I]-hCalcitonin gene-related peptide type alpha receptor binding sites in rat brain membrane; format: cell membranes
Sequence of Calcitonin gene-related peptide type 1 receptor (Q63118 whole entry): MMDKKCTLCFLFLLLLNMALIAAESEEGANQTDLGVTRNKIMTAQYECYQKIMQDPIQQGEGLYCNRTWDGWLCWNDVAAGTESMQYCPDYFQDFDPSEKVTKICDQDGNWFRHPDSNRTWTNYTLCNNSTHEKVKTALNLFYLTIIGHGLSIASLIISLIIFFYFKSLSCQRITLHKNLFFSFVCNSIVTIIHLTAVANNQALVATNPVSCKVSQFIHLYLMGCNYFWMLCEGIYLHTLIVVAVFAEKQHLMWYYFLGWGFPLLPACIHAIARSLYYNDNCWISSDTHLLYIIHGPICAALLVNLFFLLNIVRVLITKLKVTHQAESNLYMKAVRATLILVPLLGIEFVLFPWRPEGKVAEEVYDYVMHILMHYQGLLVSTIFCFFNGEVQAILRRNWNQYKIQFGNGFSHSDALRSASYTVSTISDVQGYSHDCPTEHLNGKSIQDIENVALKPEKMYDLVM

Cavia porcellus [3] = species: Cavia porcellus; assay: Dose inhibiting the ionotropic response induced by hCGRP-alpha in guinea pig right atrium relative to hCGRP(8-37).; format: functional, Cardiac atrium; set-up: unit not given here
Rattus norvegicus [4] = species: Rattus norvegicus; assay: Dose inhibiting the twitch response induced by hCGRP-alpha in rat vas deferens.; format: functional
Summary of the method: (§1)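 Atria were taken from male Hartley guinea pigs (350-400 g) and the prostatic vas deferens from male Sprague-Dawley rats (200-250 g). Tissues were mounted on platinum electrodes in oxygenated Krebs-Ringer at 37 °C and equilibrated 1 h at 0.5-1 g tension. Force-transducer responses were recorded to cumulative hCGRPα concentrations, with test peptide (1 µM) added 10 min before. Values are mean ± SE.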

Cavia porcellus [5] = species: Cavia porcellus; assay: Dose inhibiting the ionotropic response induced by hCGRP-alpha in guinea pig left atrium relative to hCGRP(8-37).; format: functional, Cardiac atrium; set-up: unit not given here
Cavia porcellus [6] = species: Cavia porcellus; assay: Dose inhibiting the chronotropic response induced by hCGRP-alpha in guinea pig right atrium.; format: functional; conditions: Cardiac atrium; summary of the method: as §1
Cavia porcellus [7] = species: Cavia porcellus; assay: Dose inhibiting the ionotropic response induced by hCGRP-alpha in guinea pig left atrium.; format: functional; conditions: Cardiac atrium; summary of the method: as §1
Cavia porcellus [8] = species: Cavia porcellus; assay: Dose inhibiting the chronotropic response induced by hCGRP-alpha in guinea pig right atrium relative to hCGRP(8-37).; format: functional, Cardiac atrium; set-up: unit not given here
Cavia porcellus [9] = species: Cavia porcellus; assay: Dose inhibiting the ionotropic response induced by hCGRP-alpha in guinea pig right atrium.; format: functional; conditions: Cardiac atrium; summary of the method: as §1

IC50 [2] [nM] | EC50 (Rattus norvegicus [4]) [nM] | EC50 (Cavia porcellus [6]) [nM] | EC50 (Cavia porcellus [7]) [nM] | EC50 (Cavia porcellus [9]) [nM] | Compound | Relative potency (Rattus norvegicus [1]) | Relative potency (Cavia porcellus [3]) | Relative potency (Cavia porcellus [5]) | Relative potency (Cavia porcellus [8])
6.8 | 2.4 | 238 | 117 | 193 | CC(C)C[C@H](NC(=O)CNC(=O)[C@H](C)NC(=O)[C@H](CC(C)C)NC(=O)[C@H](CCCN=C(N)N)NC(=O)[C@H](Cc1c[nH]cn1)NC(=O)[C@H](C)NC(=O)[C@@H](N)C(C)C)C(=O)N[C@@H](CC(C)C)C(=O)N[C@@H](CO)C(=O)N[C@@H](CCCN=C(N)N)C(=O)N[C@@H](CO)C(=O)NCC(=O)NCC(=O)N[C@H](C(=O)N[C@H](C(=O)N[C@@H](CCCCN)C(=O)N[C@@H](CC(N)=O)C(=O)N[C@@H](CC(N)=O)C(=O)N[C@@H](Cc1ccccc1)C(=O)N[C@H](C(=O)N1CCC[C@H]1C(=O)N[C@H](C(=O)N[C@@H](CC(N)=O)C(=O)N[C@H](C(=O)NCC(=O)N[C@@H](CO)C(=O)N[C@@H](CCCCN)C(=O)N[C@@H](C)C(=O)N[C@@H](Cc1ccccc1)C(N)=O)C(C)C)[C@@H](C)O)C(C)C)C(C)C)C(C)C | 36 | 72 | 60 | 82
 | 1.4 | 19 | 8.7 | 7.9 | CC(C)C[C@H](NC(=O)CNC(=O)[C@H](C)NC(=O)[C@H](CC(C)C)NC(=O)[C@H](CCCN=C(N)N)NC(=O)[C@H](Cc1c[nH]cn1)NC(=O)[C@@H](NC(=O)[C@@H](NC(=O)[C@@H]1CSSC[C@H](NC(=O)[C@H](C)N)C(=O)N[C@@H](CC(=O)O)C(=O)N[C@@H]([C@@H](C)O)C(=O)N[C@@H](C)C(=O)N[C@@H]([C@@H](C)O)C(=O)N1)C(C)C)[C@@H](C)O)C(=O)N[C@@H](CC(C)C)C(=O)N[C@@H](CO)C(=O)N[C@@H](CCCN=C(N)N)C(=O)N[C@@H](CO)C(=O)NCC(=O)NCC(=O)N[C@H](C(=O)N[C@H](C(=O)N[C@@H](CCCCN)C(=O)N[C@@H](CC(N)=O)C(=O)N[C@@H](CC(N)=O)C(=O)N[C@@H](Cc1ccccc1)C(=O)N[C@H](C(=O)N1CCC[C@H]1C(=O)N[C@H](C(=O)N[C@@H](CC(N)=O)C(=O)N[C@H](C(=O)NCC(=O)N[C@@H](CO)C(=O)N[C@@H](CCCCN)C(=O)N[C@@H](C)C(=O)N[C@@H](Cc1ccccc1)C(N)=O)C(C)C)[C@@H](C)O)C(C)C)C(C)C)C(C)C |  |  |  | 
10 | 3.2 | 77 | 65 | 114 | CC(C)C[C@H](NC(=O)CNC(=O)[C@H](C)NC(=O)[C@H](CC(C)C)NC(=O)[C@H](CCCN=C(N)N)NC(=O)[C@@H](N)Cc1c[nH]cn1)C(=O)N[C@@H](CC(C)C)C(=O)N[C@@H](CO)C(=O)N[C@@H](CCCN=C(N)N)C(=O)N[C@@H](CO)C(=O)NCC(=O)NCC(=O)N[C@H](C(=O)N[C@H](C(=O)N[C@@H](CCCCN)C(=O)N[C@@H](CC(N)=O)C(=O)N[C@@H](CC(N)=O)C(=O)N[C@@H](Cc1ccccc1)C(=O)N[C@H](C(=O)N1CCC[C@H]1C(=O)N[C@H](C(=O)N[C@@H](CC(N)=O)C(=O)N[C@H](C(=O)NCC(=O)N[C@@H](CO)C(=O)N[C@@H](CCCCN)C(=O)N[C@@H](C)C(=O)N[C@@H](Cc1ccccc1)C(N)=O)C(C)C)[C@@H](C)O)C(C)C)C(C)C)C(C)C | 48 | 43 | 34 | 27
33 | 3.1 | 83 | 58 | 106 | H-VTHALAGLLSRSGGVVKNNFVPTNVGSKAF-NH2 | 46 | 40 | 30 | 29
 | 1.4 | 65 | 30 | 89 | CC(C)C[C@H](NC(=O)CNC(=O)[C@H](C)NC(=O)[C@H](CC(C)C)NC(=O)[C@@H](N)CCCN=C(N)N)C(=O)N[C@@H](CC(C)C)C(=O)N[C@@H](CO)C(=O)N[C@@H](CCCN=C(N)N)C(=O)N[C@@H](CO)C(=O)NCC(=O)NCC(=O)N[C@H](C(=O)N[C@H](C(=O)N[C@@H](CCCCN)C(=O)N[C@@H](CC(N)=O)C(=O)N[C@@H](CC(N)=O)C(=O)N[C@@H](Cc1ccccc1)C(=O)N[C@H](C(=O)N1CCC[C@H]1C(=O)N[C@H](C(=O)N[C@@H](CC(N)=O)C(=O)N[C@H](C(=O)NCC(=O)N[C@@H](CO)C(=O)N[C@@H](CCCCN)C(=O)N[C@@H](C)C(=O)N[C@@H](Cc1ccccc1)C(N)=O)C(C)C)[C@@H](C)O)C(C)C)C(C)C)C(C)C |  |  |  | 

Further lines, the compound ahead of its results:

Compound | IC50 [2] [nM] | EC50 (Rattus norvegicus [4]) [nM] | EC50 (Cavia porcellus [6]) [nM] | EC50 (Cavia porcellus [7]) [nM] | EC50 (Cavia porcellus [9]) [nM] | Relative potency (Rattus norvegicus [1]) | Relative potency (Cavia porcellus [3]) | Relative potency (Cavia porcellus [5]) | Relative potency (Cavia porcellus [8])
CC(C)C[C@H](NC(=O)CNC(=O)[C@H](C)NC(=O)[C@H](CC(C)C)NC(=O)[C@H](CCCNC(=N)N)NC(=O)[C@H](Cc1cnc[nH]1)NC(=O)[C@@H](NC(=O)[C@@H](N)C(C)C)[C@@H](C)O)C(=O)N[C@@H](CC(C)C)C(=O)N[C@@H](CO)C(=O)N[C@@H](CCCNC(=N)N)C(=O)N[C@@H](CO)C(=O)NCC(=O)NCC(=O)N[C@H](C(=O)N[C@H](C(=O)N[C@@H](CCCCN)C(=O)N[C@@H](CC(N)=O)C(=O)N[C@@H](CC(N)=O)C(=O)N[C@@H](Cc1ccccc1)C(=O)N[C@H](C(=O)N1CCC[C@H]1C(=O)N[C@H](C(=O)N[C@@H](CC(N)=O)C(=O)N[C@H](C(=O)NCC(=O)N[C@@H](CO)C(=O)N[C@@H](CCCCN)C(=O)N[C@@H](C)C(=O)N[C@@H](Cc1ccccc1)C(N)=O)C(C)C)[C@@H](C)O)C(C)C)C(C)C)C(C)C |  | 6.7 | 290 | 194 | 267 |  |  |  | 
H-VTHRAAGLLSRSGGVVKNNFVPTNVGSKAF-NH2 | 22 | 2.2 | 116 | 89 | 116 | 33 | 43 | 46 | 40
CC(C)C[C@H](NC(=O)CNC(=O)[C@H](C)NC(=O)[C@H](CC(C)C)NC(=O)[C@H](CCCN=C(N)N)NC(=O)[C@H](C)NC(=O)[C@@H](NC(=O)[C@@H](N)C(C)C)[C@@H](C)O)C(=O)N[C@@H](CC(C)C)C(=O)N[C@@H](CO)C(=O)N[C@@H](CCCN=C(N)N)C(=O)N[C@@H](CO)C(=O)NCC(=O)NCC(=O)N[C@H](C(=O)N[C@H](C(=O)N[C@@H](CCCCN)C(=O)N[C@@H](CC(N)=O)C(=O)N[C@@H](CC(N)=O)C(=O)N[C@@H](Cc1ccccc1)C(=O)N[C@H](C(=O)N1CCC[C@H]1C(=O)N[C@H](C(=O)N[C@@H](CC(N)=O)C(=O)N[C@H](C(=O)NCC(=O)N[C@@H](CO)C(=O)N[C@@H](CCCCN)C(=O)N[C@@H](C)C(=O)N[C@@H](Cc1ccccc1)C(N)=O)C(C)C)[C@@H](C)O)C(C)C)C(C)C)C(C)C |  | 3.2 | 129 | 95 | 179 |  |  |  | 
CC(C)C[C@H](NC(=O)CNC(=O)[C@H](C)NC(=O)[C@H](CC(C)C)NC(=O)[C@H](CCCN=C(N)N)NC(=O)[C@H](Cc1c[nH]cn1)NC(=O)[C@@H](N)[C@@H](C)O)C(=O)N[C@@H](CC(C)C)C(=O)N[C@@H](CO)C(=O)N[C@@H](CCCN=C(N)N)C(=O)N[C@@H](CO)C(=O)NCC(=O)NCC(=O)N[C@H](C(=O)N[C@H](C(=O)N[C@@H](CCCCN)C(=O)N[C@@H](CC(N)=O)C(=O)N[C@@H](CC(N)=O)C(=O)N[C@@H](Cc1ccccc1)C(=O)N[C@H](C(=O)N1CCC[C@H]1C(=O)N[C@H](C(=O)N[C@@H](CC(N)=O)C(=O)N[C@H](C(=O)NCC(=O)N[C@@H](CO)C(=O)N[C@@H](CCCCN)C(=O)N[C@@H](C)C(=O)N[C@@H](Cc1ccccc1)C(N)=O)C(C)C)[C@@H](C)O)C(C)C)C(C)C)C(C)C |  | 7.6 | 180 | 215 | 225 |  |  |  | 
